Data set [1] can be described thus: Inhibition of serum stimulated HER-14 (EGF-receptor expressing) cell proliferation. The data set is classed as functional. The method in brief: (§1)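 Cells were kept in DMEM with 10% FBS, grown to 70% confluence, PBS-washed and serum-starved for 24 h. They were then exposed to drug plus serum for 72 h, with DMSO at most 0.2%. Growth was measured by SRB staining after TCA fixation, OD 492 nm. IC50s are means from three experiments.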

The test system of the next data set is NIH3T3. As to the kind of experiment: Inhibition of serum stimulated NIH3T3 cell proliferation. The data set is classed as functional, cell-based. Particulars: Mus musculus; call rule not given here. The method in brief: as §1
Data set [2] can be described thus: Inhibition of serum stimulated NIH3T3/neu (ErbB2/neu expressing) cell proliferation. The data set is classed as functional. The method in brief: as §1
Data set [3] is described as follows: Half-life period in phosphate buffered saline (PBS). The data set is classed as ADME.
The nature of data set [4]: Half-life period in RPMI. The data set is classed as ADME. The settings on record: RPMI medium. The method in brief: (§2)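 Compound dissolved in a minimal amount of DMSO and diluted into RPMI-1640 with 10% FBS. Absorbance was monitored spectrophotometrically in a UV cell held at 37 °C. Half-life came from a one-phase exponential decay curve fit. Each value is from a single experiment.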

For data set [5], the target named is Epidermal growth factor receptor (Homo sapiens) (UniProt P00533). As to the kind of experiment: Inhibition of epidermal growth factor receptor tyrosine kinase (EGFR TK).
Chain of Epidermal growth factor receptor (Homo sapiens) (P00533 whole entry, looked up): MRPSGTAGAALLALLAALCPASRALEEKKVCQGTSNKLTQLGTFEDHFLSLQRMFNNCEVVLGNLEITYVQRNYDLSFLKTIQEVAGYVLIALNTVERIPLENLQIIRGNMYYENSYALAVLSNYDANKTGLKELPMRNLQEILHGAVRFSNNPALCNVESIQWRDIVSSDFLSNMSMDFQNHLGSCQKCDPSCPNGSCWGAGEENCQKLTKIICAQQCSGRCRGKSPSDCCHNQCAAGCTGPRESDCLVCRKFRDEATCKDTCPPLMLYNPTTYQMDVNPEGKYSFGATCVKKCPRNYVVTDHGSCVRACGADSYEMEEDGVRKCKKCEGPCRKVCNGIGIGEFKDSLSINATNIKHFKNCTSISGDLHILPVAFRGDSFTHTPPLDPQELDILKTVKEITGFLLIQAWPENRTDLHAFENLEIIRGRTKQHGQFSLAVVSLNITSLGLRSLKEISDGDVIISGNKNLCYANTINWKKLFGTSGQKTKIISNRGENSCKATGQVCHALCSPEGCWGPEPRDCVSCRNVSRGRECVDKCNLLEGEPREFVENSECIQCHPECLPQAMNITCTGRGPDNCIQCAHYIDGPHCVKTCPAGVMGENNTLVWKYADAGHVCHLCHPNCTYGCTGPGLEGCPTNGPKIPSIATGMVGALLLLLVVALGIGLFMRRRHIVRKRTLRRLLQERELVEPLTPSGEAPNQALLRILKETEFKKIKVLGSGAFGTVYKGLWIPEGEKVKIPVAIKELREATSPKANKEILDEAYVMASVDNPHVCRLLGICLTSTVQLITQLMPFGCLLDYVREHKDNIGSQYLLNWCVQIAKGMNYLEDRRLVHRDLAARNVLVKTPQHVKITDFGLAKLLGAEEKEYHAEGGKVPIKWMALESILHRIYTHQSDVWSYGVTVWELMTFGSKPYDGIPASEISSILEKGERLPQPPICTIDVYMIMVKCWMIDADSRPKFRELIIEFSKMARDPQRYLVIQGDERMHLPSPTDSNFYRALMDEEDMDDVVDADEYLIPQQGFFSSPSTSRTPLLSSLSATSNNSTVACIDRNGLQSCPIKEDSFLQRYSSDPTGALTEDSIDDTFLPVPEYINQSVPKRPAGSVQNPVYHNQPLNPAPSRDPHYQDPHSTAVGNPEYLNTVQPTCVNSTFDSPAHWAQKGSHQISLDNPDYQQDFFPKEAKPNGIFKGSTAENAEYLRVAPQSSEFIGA
A short description of data set [6]: Half-life period in phosphate buffered saline (PBS); Not active. Particulars: buffer. The data set is classed as ADME.
Data set [7] is described as follows: Half-life period in RPMI; Not active. The data set is classed as ADME. Put shortly:
as §2

What is called IC50 is the midpoint of a concentration-inhibition curve. A lower IC50 goes with greater potency in that assay. For orientation: half-life means how long it takes for the measured level to halve. Low readings indicate fast loss, high ones slow loss. Turning to `C/N=N/Nc1ccc2ncnc(Nc3cccc(C)c3)c2c1`, the 50% inhibitory concentration (IC50) in data set [1] stood at 28.9 µM; in the data set on NIH3T3 it was 125 µM; in data set [2] it was 16.5 µM. For the same molecule, the half-life in data set [3] is 1.15 h; in data set [4] it was 0.583 h.
For `C/N=N/Nc1ccc2ncnc(Nc3cccc(Br)c3)c2c1` the same measures were 8.8 µM, 150 µM, 0.09 µM, 1.13 h and 0.633 h.
On to `CN(CO)/N=N/c1ccc2ncnc(Nc3cccc(Br)c3)c2c1`, for which the 50% inhibitory concentration (IC50) in data set [1] was 2.1 µM; in the data set with NIH3T3, 12.8 µM; in data set [2], 0.09 µM. Further, the half-life in data set [3] amounted to 1.17 h; in data set [4] it was 0.667 h.
On to `COc1cc2ncnc(Nc3cccc(Cl)c3)c2cc1OC.Cn1nnc2c(C(O)O)ncn2c1=O`, for which the IC50 in data set [1] worked out at 6.2 µM; in the data set on NIH3T3, 39.4 µM; in data set [2], 1.1 µM.
`CC(=O)OCN(C)/N=N/c1ccc2ncnc(Nc3cccc(Br)c3)c2c1`: the IC50 came out at 3.4 µM in data set [1], 15.4 µM in the data set on NIH3T3, 0.21 µM in data set [2] and 0.13 µM in data set [5]. For the same molecule, the figures for the half-life in data set [3] and in data set [4] were 1.4 h and 0.7 h, respectively.
For the molecule `CC(=O)N(C)/N=N/c1ccc2ncnc(Nc3cccc(C)c3)c2c1`, the concentration for half-maximal inhibition (IC50) in data set [1] stood at 149 µM; in the data set on NIH3T3 it was 200 µM; in data set [2], 60.6 µM; in data set [5], 0.578 µM. Moreover, the half-life in data set [3] and in data set [4] was above 3.33 h throughout.
For `Nc1ccc2ncnc(Nc3cccc(Br)c3)c2c1`, the half-inhibitory concentration (IC50) in data set [1] stood at 10.4 µM; with NIH3T3, 14.5 µM; in data set [2] it was 0.42 µM. Further, the NA result in data set [6] and in data set [7] was “Not Active” each time.
Consider `COc1cc2ncnc(Nc3cccc(Cl)c3)c2cc1OC` [TYRPHOSTIN AG-1478], for which the concentration for half-maximal inhibition (IC50) in data set [1] was 9.8 µM; in the data set with NIH3T3, 28.6 µM; in data set [2], 4 µM.

The values above are taken from ChEMBL document CHEMBL1145931, “Synthesis of a prodrug designed to release multiple inhibitors of the epidermal growth factor receptor tyrosine kinase and an alkylating agent: a novel tumor targeting concept” (J Med Chem, 2003).
